# According to PubChem BioAssay:
# Active and inactive are the calls of the source.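 How the source made its calls, unless noted: active means primary screen hit whose calcium fluorescence ratio, in both repeats, exceeds the weak agonist control mean by 3 SD; inactive means the rest.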
# System: TRPC4 beta (transient receptor potential cation channel C4), mouse
# Experiment: potentiation of DAMGO EC20 TRPC4 response – cell-based, Fluo-4, HEK293 TRPC4beta/mu-opioid, confirmation (AID 2555)
# Details: DAMGO EC20, Fluo-4 calcium flux, at 10 µM; active compounds read high
Structure (SMILES),outcome,potentiation
CCCCN(CC)CCNC(=O)Cn1cc2c(n1)-c1c(oc(C(=O)N3CCCC3)c1C)CC2,inactive,–
Cc1ccc(NC(=S)NC2CC3CCC(C2)N3Cc2ccco2)c(C)c1 (stereo not drawn),inactive,–
COc1ccc(N2CCN(Cc3nc4ccccc4n3C)CC2)cc1,inactive,–
CCC(=O)NC(C)C(c1cccs1)N1CCN(c2ccccc2)CC1 (stereo not drawn),inactive,–
CC(=O)n1cc([C@H]2C=C(C(=O)NCc3ccccc3)O[C@@H](OCc3ccc(CO)cc3)C2)c2ccccc21,inactive,–
CCN1CCCC1CNC(=O)c1cc2c(OC)cccc2[nH]1 (stereo not drawn),inactive,–
COc1ccc(F)cc1CN1CCN(C(=O)CCC(=O)Nc2nnc(C(C)C)s2)CC1,inactive,–
CN(CCOc1ccc(Br)cc1)CC(O)c1ccccc1 (stereo not drawn),inactive,–
CCN1CCN(c2c(Cl)cccc2NC(=O)c2ccc([N+](=O)[O-])cc2)CC1,inactive,–
CCn1c(=O)c(C(=O)NNC(=O)c2ccccc2F)c(O)c2ccccc21,inactive,–
CN1C(CC(=O)Nc2ccc(Br)cc2)c2ccccc2CC1(C)C (stereo not drawn),inactive,–
COc1ccc(C(CNCC(O)COc2c(C)ccc(C)c2C)N(C)C)cc1 (stereo not drawn),inactive,–
COc1ccc(C(CNC(=O)C(Cc2ccccc2)NC(N)=O)N(C)C)cc1 (stereo not drawn),inactive,–
CCCN(CCC)CCNC(=O)CCC(=O)Nc1ccc2nc(N3CCOCC3)cc(C)c2c1,inactive,–
Fc1ccc(NC(=S)NCCc2ccccn2)cc1,inactive,–
Cc1noc(C)c1CCC(=O)NC1CCCN(Cc2ccc(CC(C)C)cc2)C1 (stereo not drawn),inactive,–
COc1ccc(C(CCNCc2ccc(N(C)C)cc2)c2ccccc2)cc1 (stereo not drawn),inactive,–
COc1ccc(-c2nn(-c3ccccc3C)cc2CNCc2cccnc2)cc1F,inactive,–
CN(C)C(CNC(=O)c1cccc(S(=O)(=O)N(C)C)c1)c1ccccc1 (stereo not drawn),inactive,–
Nc1c(C(=O)c2ccccc2)sc2nsc(SCCN3CCCC3)c12,inactive,–

Structure (SMILES),outcome,potentiation
CC1CC(C)CN(CCCNC(=O)c2ccc3c(c2)N(Cc2ccccc2)C(=O)c2ccccc2S3=O)C1 (stereo not drawn),inactive,–
CN(C)c1ccc(C(CNC(=O)Cc2cccc3ccccc23)N(C)C)cc1 (stereo not drawn),inactive,–
Cc1csc2c(N3CCN(C(=S)Nc4ccc(C(F)(F)F)cc4)CC3)ncnc12,inactive,–
O=S(=O)(NCCc1csc(-c2ccccc2)n1)c1cccnc1,inactive,–
COc1ccc(-c2nc(CSCC(=O)NC3CCN(Cc4ccccc4)CC3)c(C)o2)cc1OC,inactive,–
NC(N)=NN=C1CCCCCCCCCCC1,inactive,–
CCn1c(CN2CCN(Cc3ccc(C)cc3)C(CCO)C2)nc2ccccc21 (stereo not drawn),inactive,–
COc1ccc(C(CNc2nc(-c3cccnc3)nc3ccccc23)N(C)C)cc1 (stereo not drawn),inactive,–
Cc1ccc(Cn2c(SCCN3CCCCC3)nc3c2c(=O)n(C)c(=O)n3C)cc1,–,13% (active)
COc1ccc(C(CNC(=O)CCOc2ccccc2)N(C)C)cc1 (stereo not drawn),inactive,–
CCOC(=O)C1(CCOc2ccccc2)CCN(Cc2cc(OC)ccc2OC)CC1,inactive,–
Cc1cccc(NC(=S)NCC(c2ccccc2)N(C)C)c1 (stereo not drawn),inactive,–
CC(C)n1cnc2c(N(C)c3ccccc3)nc(N(CCN(C)C)Cc3ccccc3)nc21,inactive,–
CC(CN1CCCC(C(N)=O)C1)c1ccccc1 (stereo not drawn),inactive,–
O=c1c(Cc2ccc(F)cc2)c(O)ccn1CCc1cnc[nH]1,inactive,–
Cc1c(Cl)cccc1NC(=S)NCC(c1cccnc1)N(C)C (stereo not drawn),inactive,–
COc1ccc(C(CNC(=O)c2ccc3c(c2)OCCO3)N(C)C)cc1 (stereo not drawn),inactive,–
O=C(NC1CCCN(Cc2ccc(Cl)cc2)C1)C1CCC1 (stereo not drawn),inactive,–
CN(C)c1ccc(-c2sc(Nc3ccccc3)n[n+]2-c2ccc(F)cc2)cc1,inactive,–

# Biological target: Short transient receptor potential channel 4 (Mus musculus) (UniProt Q9QUQ5)
# Sequence (Q9QUQ5 whole entry, looked up): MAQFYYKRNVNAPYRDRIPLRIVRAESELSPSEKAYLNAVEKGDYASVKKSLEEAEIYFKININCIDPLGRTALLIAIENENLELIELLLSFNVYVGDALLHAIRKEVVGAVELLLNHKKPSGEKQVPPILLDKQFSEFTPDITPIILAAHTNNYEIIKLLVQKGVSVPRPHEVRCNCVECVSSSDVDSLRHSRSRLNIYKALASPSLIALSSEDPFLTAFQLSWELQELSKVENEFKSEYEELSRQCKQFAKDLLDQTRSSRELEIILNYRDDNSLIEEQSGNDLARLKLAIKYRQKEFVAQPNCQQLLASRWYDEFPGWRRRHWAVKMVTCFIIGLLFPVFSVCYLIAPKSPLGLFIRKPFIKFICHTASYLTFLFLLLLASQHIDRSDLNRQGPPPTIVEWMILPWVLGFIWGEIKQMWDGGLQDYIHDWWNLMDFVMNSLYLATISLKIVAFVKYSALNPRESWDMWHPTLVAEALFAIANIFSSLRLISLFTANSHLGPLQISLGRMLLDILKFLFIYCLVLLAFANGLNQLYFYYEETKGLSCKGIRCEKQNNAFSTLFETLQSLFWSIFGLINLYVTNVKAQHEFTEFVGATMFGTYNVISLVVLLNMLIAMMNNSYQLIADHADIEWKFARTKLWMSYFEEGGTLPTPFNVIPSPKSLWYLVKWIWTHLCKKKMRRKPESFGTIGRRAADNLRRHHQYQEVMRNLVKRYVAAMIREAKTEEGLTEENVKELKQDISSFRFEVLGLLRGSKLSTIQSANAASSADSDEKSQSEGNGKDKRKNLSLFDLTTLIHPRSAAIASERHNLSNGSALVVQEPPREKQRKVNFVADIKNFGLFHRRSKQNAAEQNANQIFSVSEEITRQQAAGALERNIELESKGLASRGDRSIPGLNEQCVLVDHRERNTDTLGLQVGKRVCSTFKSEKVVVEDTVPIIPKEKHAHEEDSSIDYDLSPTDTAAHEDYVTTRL
# Experiment: blockers of DAMGO-evoked TRPC4 calcium flux – cell-based, Fluo4, HEK293 TRPC4beta/mu-opioid, confirmation (AID 2636;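 active means calcium signal cut by more than 3 SD below the full-agonist control yet still positive, in both repeats and the earlier primary screen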)
# Details: at 10 µM; active compounds read high
# In short: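 Assay system: HEK293 cells stably co-expressing mouse TRPC4beta and mu-opioid receptor / Also added: DAMGO agonist, submaximal followed by maximal addition / Compound dosing: single final compound concentration of 10 µM / Times: compound pre-incubation 110 s before DAMGO / Detection: Fluo4 calcium flux fluorescence, kinetic read / Replicates: duplicate wells for each compound, averaged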
row,Structure (SMILES),outcome
1,CCCCN(CC)CCNC(=O)Cn1cc2c(n1)-c1c(oc(C(=O)N3CCCC3)c1C)CC2,inactive
2,Cc1ccc(NC(=S)NC2CC3CCC(C2)N3Cc2ccco2)c(C)c1 (stereo not drawn),inactive
3,COc1ccc(N2CCN(Cc3nc4ccccc4n3C)CC2)cc1,inactive
4,CCC(=O)NC(C)C(c1cccs1)N1CCN(c2ccccc2)CC1 (stereo not drawn),inactive
5,CC(=O)n1cc([C@H]2C=C(C(=O)NCc3ccccc3)O[C@@H](OCc3ccc(CO)cc3)C2)c2ccccc21,inactive
6,CCN1CCCC1CNC(=O)c1cc2c(OC)cccc2[nH]1 (stereo not drawn),inactive
7,COc1ccc(F)cc1CN1CCN(C(=O)CCC(=O)Nc2nnc(C(C)C)s2)CC1,inactive
8,CN(CCOc1ccc(Br)cc1)CC(O)c1ccccc1 (stereo not drawn),inactive
9,CCN1CCN(c2c(Cl)cccc2NC(=O)c2ccc([N+](=O)[O-])cc2)CC1,inactive
10,CCn1c(=O)c(C(=O)NNC(=O)c2ccccc2F)c(O)c2ccccc21,inactive
11,CN1C(CC(=O)Nc2ccc(Br)cc2)c2ccccc2CC1(C)C (stereo not drawn),inactive
12,COc1ccc(C(CNCC(O)COc2c(C)ccc(C)c2C)N(C)C)cc1 (stereo not drawn),inactive
13,COc1ccc(C(CNC(=O)C(Cc2ccccc2)NC(N)=O)N(C)C)cc1 (stereo not drawn),inactive
14,CCCN(CCC)CCNC(=O)CCC(=O)Nc1ccc2nc(N3CCOCC3)cc(C)c2c1,inactive
15,Fc1ccc(NC(=S)NCCc2ccccn2)cc1,inactive
16,Cc1noc(C)c1CCC(=O)NC1CCCN(Cc2ccc(CC(C)C)cc2)C1 (stereo not drawn),inactive
17,COc1ccc(C(CCNCc2ccc(N(C)C)cc2)c2ccccc2)cc1 (stereo not drawn),inactive
18,COc1ccc(-c2nn(-c3ccccc3C)cc2CNCc2cccnc2)cc1F,inactive
19,CN(C)C(CNC(=O)c1cccc(S(=O)(=O)N(C)C)c1)c1ccccc1 (stereo not drawn),inactive
20,Nc1c(C(=O)c2ccccc2)sc2nsc(SCCN3CCCC3)c12,inactive

row,Structure (SMILES),outcome
1,CC1CC(C)CN(CCCNC(=O)c2ccc3c(c2)N(Cc2ccccc2)C(=O)c2ccccc2S3=O)C1 (stereo not drawn),inactive
2,CN(C)c1ccc(C(CNC(=O)Cc2cccc3ccccc23)N(C)C)cc1 (stereo not drawn),inactive
3,Cc1csc2c(N3CCN(C(=S)Nc4ccc(C(F)(F)F)cc4)CC3)ncnc12,inactive
4,O=S(=O)(NCCc1csc(-c2ccccc2)n1)c1cccnc1,inactive
5,COc1ccc(-c2nc(CSCC(=O)NC3CCN(Cc4ccccc4)CC3)c(C)o2)cc1OC,inactive
6,NC(N)=NN=C1CCCCCCCCCCC1,inactive
7,CCn1c(CN2CCN(Cc3ccc(C)cc3)C(CCO)C2)nc2ccccc21 (stereo not drawn),inactive
8,COc1ccc(C(CNc2nc(-c3cccnc3)nc3ccccc23)N(C)C)cc1 (stereo not drawn),inactive
9,Cc1ccc(Cn2c(SCCN3CCCCC3)nc3c2c(=O)n(C)c(=O)n3C)cc1,inactive
10,COc1ccc(C(CNC(=O)CCOc2ccccc2)N(C)C)cc1 (stereo not drawn),inactive
11,CCOC(=O)C1(CCOc2ccccc2)CCN(Cc2cc(OC)ccc2OC)CC1,inactive
12,Cc1cccc(NC(=S)NCC(c2ccccc2)N(C)C)c1 (stereo not drawn),inactive
13,CC(C)n1cnc2c(N(C)c3ccccc3)nc(N(CCN(C)C)Cc3ccccc3)nc21,inactive
14,CC(CN1CCCC(C(N)=O)C1)c1ccccc1 (stereo not drawn),inactive
15,O=c1c(Cc2ccc(F)cc2)c(O)ccn1CCc1cnc[nH]1,inactive
16,Cc1c(Cl)cccc1NC(=S)NCC(c1cccnc1)N(C)C (stereo not drawn),inactive
17,COc1ccc(C(CNC(=O)c2ccc3c(c2)OCCO3)N(C)C)cc1 (stereo not drawn),inactive
18,O=C(NC1CCCN(Cc2ccc(Cl)cc2)C1)C1CCC1 (stereo not drawn),inactive
19,CN(C)c1ccc(-c2sc(Nc3ccccc3)n[n+]2-c2ccc(F)cc2)cc1,inactive
